Laboratory results taken from PubChem BioAssay.
Activity calls are given as the source filed them.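 Rule for the calls, unless noted: active = inhibition at or above 50% at 10 µM; inactive = inhibition below 50%.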

Experiments:
[1] = inhibitors of TNFa-induced NFkB p65 translocation, primary screen, imaging, HUVEC, MLSMR starter and 10KST1 sets (AID 438;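 active = inhibition above 20% together with a positive visual image hit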;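 note: compound added about 3h40 before a 20 min TNFalpha stimulation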;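 for inhibition: signal is the nuclear over cytoplasmic p65 intensity ratio per well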); settings: HUVEC TNFa-induced p65 nuclear translocation; cell count: measured here: nuclei count (cytotoxicity indicator), at 2.08 µM; inhibition: at 2 µM, stronger effect = higher value, 0% TNFa-plus-vehicle, 100% no-TNFa wells
[2] = inhibitors of mutant huntingtin aggregation, primary screen, imaging, exon1htt(103Q)mCFP cells, high-content imaging (AID 483;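 active = visual image review flags a hit and inhibition of aggregation exceeds 20%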;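 note: compound exposure lasted 3 days before fixation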;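 for nuclei count: percent of the per-plate median nuclei count of sample wells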); settings: exon1htt(103Q)mCFP cell line, aggregate imaging, at 2 µM; inhibition of aggregation: stronger effect = higher value; nuclei count: measured here: cell count, toxicity
[3] = inhibitors of E-selectin induction by TNFa, primary screen, imaging, HUVEC, immunofluorescence, MLSMR starter and 10KST1 sets (AID 487;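 active = visually confirmed hit in the image check and inhibition above 20%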;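 for inhibition: signal is fraction of cell area covered by stained E-selectin grains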;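 for nuclei count: 100% = median nuclei count of all wells on the same plate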); settings: HUVEC TNFalpha-induced E-selectin immunofluorescence imaging, at 2 µM; inhibition: stronger effect = higher value; nuclei count: measured here: cell number, toxicity
[4] = biological target: Voltage-gated potassium channel subunit beta-2 (Rattus norvegicus) (UniProt P62483); assay: KvBeta enzyme negative modulators, primary screen, biochemical, NADPH fluorescence (AID 622;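 active = fluorescence slope higher than the sample average by over 3 SD, cut at about -0.22 in these data, passing the limit was not always enough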;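 note: slope of raw intensity against log time taken from 70 to 1610 s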); settings: recombinant KvBeta, 4-cyanobenzaldehyde reduction, at 10 µM, stronger effect = higher value
Voltage-gated potassium channel subunit beta-2 (Rattus norvegicus), sequence (P62483 whole entry, looked up): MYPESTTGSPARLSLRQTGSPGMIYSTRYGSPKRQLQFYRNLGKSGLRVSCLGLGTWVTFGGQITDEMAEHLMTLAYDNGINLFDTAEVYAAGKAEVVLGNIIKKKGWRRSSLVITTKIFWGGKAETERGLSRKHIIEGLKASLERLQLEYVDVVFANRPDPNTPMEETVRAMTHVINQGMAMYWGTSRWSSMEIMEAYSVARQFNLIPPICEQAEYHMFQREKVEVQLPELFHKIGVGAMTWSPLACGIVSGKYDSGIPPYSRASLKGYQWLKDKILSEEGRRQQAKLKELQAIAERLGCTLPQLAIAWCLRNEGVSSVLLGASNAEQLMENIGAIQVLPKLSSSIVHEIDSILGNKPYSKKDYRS

[5] = biological target: Voltage-gated potassium channel subunit beta-2 (Rattus norvegicus) (UniProt P62483); assay: KvBeta positive modulators, primary screen, biochemical, NADPH fluorescence (AID 623;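 active = NADPH fluorescence slope more negative than the mean of all samples by about 3 SD, 99.7% confidence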;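 note: fluorescence intensity change per second fitted from 20 to 320 s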); settings: Recombinant KvBeta, NADPH fluorescence decrease slope, 10 min; at 10 µM; stronger effect = lower value
[6] = biological target: Muscarinic acetylcholine receptor M4 (Homo sapiens) (UniProt P08173); assay: compounds altering M4/GIRK thallium flux, either direction, primary screen, M4 allosteric agonist project, cell-based, HEK293 M4/GIRK, BTC-AM (AID 625;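 active = fluorescence slope after compound addition differing from the mean of all tested samples at 99.7% confidence, mostly higher but some lower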;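 note: thallium influx through GIRK channels coupled to M4 in HEK293 cells with BTC-AM dye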); settings: at 10 µM, actives lie on both sides
Muscarinic acetylcholine receptor M4 (Homo sapiens), sequence (P08173 whole entry, looked up): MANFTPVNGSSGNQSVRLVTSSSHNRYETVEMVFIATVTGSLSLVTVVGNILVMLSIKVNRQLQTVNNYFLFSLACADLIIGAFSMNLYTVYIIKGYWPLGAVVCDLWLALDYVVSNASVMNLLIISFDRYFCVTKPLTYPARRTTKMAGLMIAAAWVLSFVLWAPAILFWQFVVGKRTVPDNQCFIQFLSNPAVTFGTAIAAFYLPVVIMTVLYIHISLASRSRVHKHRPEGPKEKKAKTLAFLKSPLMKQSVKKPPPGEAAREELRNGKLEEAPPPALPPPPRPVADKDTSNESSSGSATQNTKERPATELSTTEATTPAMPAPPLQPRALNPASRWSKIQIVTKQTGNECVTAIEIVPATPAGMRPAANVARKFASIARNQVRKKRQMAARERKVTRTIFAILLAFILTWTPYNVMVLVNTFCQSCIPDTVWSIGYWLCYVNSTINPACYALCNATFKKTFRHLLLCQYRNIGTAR
Summary of the method: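 Assay system: HEK293 cells with M4 receptor and GIRK channels / Controls: carbachol and DMSO controls / Schedule: 1 h dye loading, 2 min kinetic read / Technique: kinetic fluorescence with BTC-AM dye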

[7] = inhibitors of Sendai virus-induced IRF3 signaling, primary screen, TLR/RLR signaling modifier project, cell-based, Sendai virus stimulus, luciferase, 10K MLSCN set (AID 602276); settings: HEK293 RL24 IRF3 luciferase reporter, at 10 µM, stronger effect = higher value;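 note: firefly luciferase from ISG56 promoter only with Renilla not read in this screen; 0% = Sendai virus plus DMSO and 100% = medium plus DMSO without virus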
[8] = inhibitors of poly I:C-induced TLR3 signaling, primary screen, cell-based, poly I:C stimulus, luciferase, 10K MLSCN set (AID 602277;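 active = inhibition of the reporter signal at or above 50%; inactive = inhibition below 50%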); settings: HEK293-TLR3 RL24 IRF3 luciferase reporter, at 10 µM, stronger effect = higher value

SMILES	cell count [1]	inhibition [1]	inhibition of aggregation [2]	nuclei count [2]	inhibition [3]	nuclei count [3]	fluorescence slope [4]	NADPH fluorescence slope [5]	fluorescence slope [6]	inhibition [7]	inhibition [8]
CN1CCCc2cc(C#N)c(=O)[nH]c21	492	-9.7% (inactive)	-0.4% (inactive)	108%	3.9% (inactive)	85%	-0.117 (active)	1e-05 (inactive)	0.00776 (inactive)	11.5% (inactive)	14% (inactive)
CCCC(C(=O)NCc1ccco1)N(C(=O)CNS(=O)(=O)c1ccc(Cl)cc1)C1CCCC1 (centres undefined)	387	-0.7% (inactive)	-2.5% (inactive)	110%	-210% (inactive)	111%	-0.522 (inactive)	-1.1e-05 (inactive)	0.00544 (inactive)	24.7% (inactive)	25.7% (inactive)
CCCC(=O)Nc1ccccc1NC(=O)CN(C)S(=O)(=O)c1ccc(C)cc1	182	-6.3% (inactive)	-6.6% (inactive)	81.6%	20.2% (inactive)	83.4%	-0.56 (inactive)	-3e-05 (inactive)	0.00633 (inactive)	1.42% (inactive)	11.1% (inactive)
Cc1nc(-c2cnn(-c3ccccc3)c2)c2cc(C)oc2n1	312	-2.8% (inactive)	10.4% (inactive)	85.8%	-48.6% (inactive)	159%	-0.572 (inactive)	9.5e-07 (inactive)	0.0027 (inactive)	10.4% (inactive)	-22.9% (inactive)
O=C(Cc1ccsc1-c1ccccc1)NO	483	-1.2% (inactive)	11.3% (inactive)	76%	44.1% (inactive)	57.7%	-0.46 (inactive)	-3.2e-05 (inactive)	0.00508 (inactive)	17.8% (inactive)	11.3% (inactive)
C=CCOc1cccc(C2/C(=C(\O)c3ccc(F)cc3)C(=O)C(=O)N2CCN(C)C)c1 (centres undefined)	699	-12.1% (inactive)	20.1% (inactive)	82.8%	33.3% (inactive)	99.1%	-0.493 (inactive)	-0.000177 (inactive)	0.00287 (inactive)	8.26% (inactive)	15.2% (inactive)
CCSC1=C(C#N)C(c2cccc(OC)c2)CC(=O)N1 (centres undefined)	667	-14.3% (inactive)	-16.9% (inactive)	101%	-70.7% (inactive)	114%	-0.496 (inactive)	-3.8e-05 (inactive)	0.00475 (inactive)	14.9% (inactive)	11.6% (inactive)
Cc1ccc(NC2=NC(c3ccccc3)n3c(nc(C)cc3=O)N2)cc1 (centres undefined)	568	-5.6% (inactive)	-4.2% (inactive)	89.6%	-13% (inactive)	90.9%	-0.529 (inactive)	3.4e-05 (inactive)	0.00472 (inactive)	14.2% (inactive)	19.7% (inactive)
O=C(NC1CCCc2ccccc21)C1CCN(S(=O)(=O)c2cnc[nH]2)CC1 (centres undefined)	529	-10.3% (inactive)	-6.4% (inactive)	98.8%	-6.8% (inactive)	111%	-0.566 (inactive)	-2.6e-05 (inactive)	0.00517 (inactive)	4% (inactive)	19.5% (inactive)
Cc1ccc(S(=O)(=O)NCCNC(=O)c2ccccc2)cc1	212	-4.9% (inactive)	10.3% (inactive)	97.8%	-38.2% (inactive)	93.6%	-0.282 (inactive)	-4.2e-05 (inactive)	0.00552 (inactive)	13.4% (inactive)	10.4% (inactive)
CCCc1nn(CCc2ccccn2)c(N)c1CC	613	-9.1% (inactive)	7.2% (inactive)	105%	-43.2% (inactive)	140%	-0.372 (inactive)	5.8e-05 (inactive)	0.00633 (inactive)	14.8% (inactive)	21.5% (inactive)
Clc1ccc(Cc2nn3c(-c4ccncc4)nnc3s2)cc1	322	-5.1% (inactive)	5.5% (inactive)	83.3%	-102% (inactive)	110%	-0.523 (inactive)	-0.000147 (inactive)	0.00382 (inactive)	-1.37% (inactive)	-9.67% (inactive)
Cc1ccc(C(=O)CCC2CCCC2=O)cc1 (centres undefined)	718	-21.6% (inactive)	-2.7% (inactive)	86.9%	22.6% (inactive)	97.8%	-0.263 (inactive)	-3.8e-05 (inactive)	0.00558 (inactive)	-20.4% (inactive)	-124% (inactive)
CCN(CC)S(=O)(=O)c1ccc(C(=O)Oc2ccc3c(c2)OCO3)cc1	603	-8.9% (inactive)	-5% (inactive)	108%	-19.8% (inactive)	110%	-0.477 (inactive)	1.4e-07 (inactive)	0.00717 (inactive)	1.83% (inactive)	9.42% (inactive)
